CC50, EC50 and selectivity ratio data for twelve compounds are collected here from ChEMBL document CHEMBL3351523 (Bioorg Med Chem, 2014).

Data set [1] can be described thus: Cytotoxicity against mock-infected human MT4 cells after 96 hrs by MTT assay. The class given is cell-based. The essentials:
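Exponentially growing MT-4 cells were seeded at 1 × 10^5 cells/mL in RPMI-1640 with 10% FBS and held at 37 °C, 5% CO2 with serial compound dilutions. Viability was read by MTT after 96 h. CC50 from linear regression against untreated controls.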
A general note: Formazan colour is commonly taken as a measure of viable cells.

Data set [2] concerns Human immunodeficiency virus 1. The data set can be described thus: Antiviral activity against HIV1 infected in human MT4 cells assessed as inhibition of virus-induced cytopathogenicity after 4 days by MTT assay. The class given is functional, organism-based. The following applies: Human immunodeficiency virus 1, MT4, 96 h. The gist of the method:
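MT-4 cells (1 × 10^4/well in RPMI) were infected acutely with HIV-1 IIIB, 100 CCID50 (m.o.i. 0.01), with serial dilutions from 100 µM, 1:5. After 4 days at 37 °C, protection from virus-induced cytopathogenicity was read by MTT. EC50 came from linear regression against untreated controls.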

Data set [3] can be described thus: Cytotoxicity against mock-infected MDBK cells after 48 to 96 hrs by MTT assay. The following applies: cattle. It counts as cell-based, Bos taurus. The gist of the method: (§1)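 Mock-infected MDBK (6 × 10^5 cells/mL; MEM-E, 10% horse serum, 1 mM pyruvate) or BHK (1 × 10^6 cells/mL; MEM-E, 10% FBS) cells were incubated at 37 °C, 5% CO2 with serial dilutions from 100 µM, 1:5. Viability by MTT after 48–96 h. CC50 from linear regression against untreated controls.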

For data set [4], the system named is Bovine viral diarrhea virus 1. The data set is described as follows: Antiviral activity against Bovine viral diarrhea virus infected in MDBK cells assessed as inhibition of virus-induced cytopathogenicity after 3 to 4 days by MTT assay. To be noted: Bovine viral diarrhea virus isolates and strains. The class given is functional, organism-based. On the technique in general: Protection from cytopathic effect is a common read-out in antiviral testing.

A short description of data set [5]: Cytotoxicity against mock-infected BHK21 cells after 48 to 96 hrs by MTT assay. The class given is functional. The following applies: Mesocricetus auratus, BHK-21. The gist of the method: as §1
Data set [6] deals with Yellow fever virus. The data set can be described thus: Antiviral activity against Yellow fever virus infected in BHK21 cells assessed as inhibition of virus-induced cytopathogenicity after 3 to 4 days by MTT assay. The class given is functional, organism-based. The following applies: BHK-21.
Data set [7] relates to Reovirus sp. The data set is described as follows: Antiviral activity against Reovirus type-1 infected in BHK21 cells assessed as inhibition of virus-induced cytopathogenicity after 3 to 4 days by MTT assay. It counts as functional, organism-based. The following applies: BHK-21.
Data set [8] is described as follows: Cytotoxicity against mock-infected african green monkey Vero 76 cells after 48 to 96 hrs by MTT assay. The class given is cell-based. The following applies: chlorocebus sabaeus, mock-infected Vero 76 cells.
In data set [9] the test system is Coxsackievirus B5. The data set is described as follows: Antiviral activity against Coxsackievirus B5 infected in african green monkey Vero 76 cells assessed as reduction in plaque number after 3 days by plaque reduction assay. The class given is functional, organism-based. The following applies: Enterovirus B, 72 h. For orientation: In a plaque reduction assay, fewer plaques than in the control indicate reduced infectivity or spread.

Data set [10] has as its system Poliovirus 1. The data set is described as follows: Antiviral activity against Poliovirus type 1 Sabin strain infected in african green monkey Vero 76 cells assessed as reduction in plaque number after 2 days by plaque reduction assay. It counts as functional, organism-based. The following applies: Enterovirus C, 48 h.
Data set [11] concerns Respiratory syncytial virus. The data set can be described thus: Antiviral activity against Respiratory syncytial virus infected in african green monkey Vero 76 cells assessed as reduction in plaque number after 5 days by plaque reduction assay. The class given is functional, organism-based. To be noted: human respiratory syncytial virus, 120 h.
Data set [12] concerns Vesicular stomatitis virus. The data set is described as follows: Antiviral activity against Vesicular stomatitis virus infected in african green monkey Vero 76 cells assessed as reduction in plaque number after 2 days by plaque reduction assay. It counts as functional, organism-based. The following applies: 48 h.
Data set [13] has as its system Vaccinia virus. The data set can be described thus: Antiviral activity against Vaccinia Virus infected in african green monkey Vero 76 cells assessed as reduction in plaque number after 3 days by plaque reduction assay. The following applies: Orthopoxvirus vaccinia, 72 h. The class given is functional, organism-based.
Data set [14] relates to Human alphaherpesvirus 1. The data set can be described thus: Antiviral activity against HSV1 infected in african green monkey Vero 76 cells assessed as reduction in plaque number after 3 days by plaque reduction assay. It counts as functional, organism-based. The following applies: Human alphaherpesvirus 1, Vero, 72 h.
The nature of data set [15]: Selectivity index, ratio of CC50 for african green monkey Vero 76 cells to EC50 for Respiratory syncytial virus. To be noted: read-out: Ratio CC50/EC50. It counts as toxicity, cell-based. The essentials:
(§2)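 Mock-infected Vero-76 cells were tested in parallel on the same 24-well plates as the plaque assays (seeding 4 × 10^5 cells/mL, D-MEM with FBS), with serial compound dilutions at 37 °C, 5% CO2. Viability was read after 48–96 h by crystal violet staining. CC50 by linear regression; selectivity index = Vero-76 CC50/EC50 for CVB-5 or RSV.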

The nature of data set [16]: Selectivity index, ratio of CC50 for african green monkey Vero 76 cells to EC50 for Coxsackievirus B5. To be noted: read-out: Ratio CC50/EC50. The class given is toxicity, cell-based. The essentials: as §2

SMILES strings stand for the structures. pEC50: −log10 of the molar value.

One may read the CC50 as the concentration at which the toxic effect on the cells reaches its halfway point. For orientation: pEC50 means −log10 of the EC50, conventionally taken in molar units. In turn, `c1ccc(Cn2c(-c3ccccc3)nc3ccccc32)cc1` registered a CC50 at 96 h in data set [1] of 47 µM. For the same compound, the pEC50 in data set [2], in data set [4], in data set [6], in data set [7], in data set [9] and in data set [10] was less than 4.00 each time. Further, the pEC50 was 4.60 in data set [11], less than 4.00 in data set [12], less than 4.00 in [13] and less than 4.00 in [14]. The results for the CC50 in [3], in [5] and in data set [8] were 54 µM, 36 µM and 87 µM, respectively. Moreover, the selectivity ratio in [15] amounted to 3.48.
In data set [1], `Cc1ccc2nc(-c3ccc(F)cc3)n([C@H]3CCCN4CCCC[C@H]34)c2c1` displayed a CC50 at 96 h of more than 100 µM. Further, the pEC50 was less than 4.00 in data set [2]; less than 4.00 in data set [4]; less than 4.00 in data set [6]; less than 4.00 in [7]; 4.10 in data set [9]; less than 4.00 in data set [10]. The pEC50 in data set [11] is 4.20; in [12], less than 4.00; in data set [13], less than 4.00; in [14], less than 4.00. Besides, the CC50 in [3], in data set [5] and in data set [8] was more than 100 µM throughout. Further, the selectivity ratio in data set [16] is more than 1.25; in data set [15], more than 1.59.
In data set [1], `Clc1ccc2nc(-c3ccccc3)n([C@H]3CCCN4CCCC[C@H]34)c2c1` registered a CC50 at 96 h of 56 µM. Further, the pEC50 in [2] is less than 4.00; in [4], 4.10; in data set [6] it was less than 4.00; in data set [7], less than 4.00; in data set [9] it was 4.85; in data set [10], less than 4.00. The pEC50 in data set [11] was 4.35; in data set [12] it was less than 4.00; in data set [13], less than 4.00; in data set [14], less than 4.00. The CC50 in data set [3] was determined as 86 µM; in data set [5], 48 µM; in data set [8] it was 90 µM. The values for the selectivity ratio in [16] and in data set [15] were 6.43 and 2, respectively.
`c1ccc2c(c1)Cn1c(nc3ccccc31)-c1ccccc1-2` yielded a CC50 at 96 h in data set [1] of 44 µM. Besides, the pEC50 in data set [2], in [4], in data set [6], in data set [7], in [9] and in [10] was less than 4.00 throughout. Also, the pEC50 in [11] was 5.05; in data set [12] it was less than 4.00; in data set [13], less than 4.00; in [14], less than 4.00. The CC50 in data set [3] was determined as 23 µM; in data set [5] it was 20 µM; in [8], 80 µM. In addition, the selectivity ratio in data set [15] turned out to be 8.89.
Take `COc1ccc(Cc2nc3cc(Cl)c(Cl)cc3[nH]2)cc1`: in data set [1], the CC50 at 96 h turned out to be 29 µM. Besides, the pEC50 in [2], in [4], in data set [6], in data set [7], in data set [9] and in data set [10] was less than 4.00 throughout. Further, the pEC50 in data set [11] is 5.30; in data set [12] it was less than 4.00; in data set [13], less than 4.00; in data set [14] it was less than 4.00. Besides, the CC50 in data set [3] was 17 µM; in data set [5], 19 µM; in data set [8], more than 100 µM. In addition, the selectivity ratio in data set [15] is not below 20.
The compound `Cc1nc2cc(C(F)(F)F)ccc2n1C[C@@H]1CCCN2CCCC[C@H]12` returned a CC50 at 96 h in data set [1] of more than 100 µM. Besides, the pEC50 in data set [2] was less than 4.00; in data set [4] it was less than 4.00; in [6], 4.57; in data set [7] it was less than 4.00; in data set [9], 4.33; in [10], less than 4.00. The pEC50 in [11] was less than 4.00; in [12], less than 4.00; in data set [13], 4.64; in data set [14], less than 4.00. In addition, the CC50 in data set [3], in data set [5] and in data set [8] was more than 100 µM each time. Further, the selectivity ratio in data set [16] was more than 2.13.
Consider `FC(F)(F)c1ccc2c(c1)nc(CC1CCCC1)n2C[C@@H]1CCCN2CCCC[C@H]12`, for which the CC50 at 96 h in [1] was found to be 11 µM. Moreover, the pEC50 was less than 4.00 in data set [2]; less than 4.00 in data set [4]; less than 4.00 in data set [6]; less than 4.00 in data set [7]; 4.96 in data set [9]; less than 4.00 in data set [10]. Also, the pEC50 in data set [11], in [12], in data set [13] and in [14] was less than 4.00 each time. The CC50 in data set [3] is 35 µM; in data set [5] it was 32 µM; in data set [8], more than 100 µM. Also, in [16], the selectivity ratio is more than 9.09.
`c1ccc2[nH]c(CC3CCCC3)nc2c1` had a CC50 at 96 h in [1] of more than 100 µM. Moreover, the pEC50 in [2] is less than 4.00; in data set [4] it was less than 4.00; in data set [6] it was less than 4.00; in data set [7], less than 4.00; in [9], 4.68; in data set [10], less than 4.00. In addition, the pEC50 in [11], in data set [12], in data set [13] and in [14] was less than 4.00 in each case. Also, the CC50 in data set [3], in [5] and in data set [8] was more than 100 µM each time. For the same compound, the selectivity ratio in data set [16] was more than 4.76.
Consider `c1ccc(-n2c(C[C@H]3CCCN4CCCC[C@H]34)nc3ccccc32)cc1`, for which the CC50 at 96 h in data set [1] amounted to 42 µM. Moreover, the pEC50 in data set [2] is less than 4.00; in data set [4], 4.36; in [6] it was less than 4.00; in data set [7] it was less than 4.00; in [9], 4.77; in [10] it was 4.14. In addition, the pEC50 in [11] was 5.15; in data set [12] it was less than 4.00; in data set [13], less than 4.00; in data set [14] it was less than 4.00. Besides, the values for the CC50 in data set [3], in data set [5] and in data set [8] were 90 µM, 29 µM and more than 100 µM, respectively. For the same compound, the selectivity ratio was more than 5.88 in [16] and more than 14.3 in data set [15].
As for `O=c1cnn([C@@H]2O[C@H](CO)[C@@H](O)[C@H]2O)c(=O)[nH]1` [6-AZAURIDINE], the CC50 in [3] was more than 100 µM; in data set [5], more than 100 µM; in [8], 20 µM. Moreover, the pEC50 in data set [4], in data set [6], in [7], in [9], in [10] and in data set [12] was less than 4.00 each time. In data set [14], the pEC50 was less than 4.00. In addition, the selectivity ratio in data set [15] came out at 16.7.
In the case of `COc1c(C)c2c(c(O)c1C/C=C(\C)CCC(=O)O)C(=O)OC2` [MYCOPHENOLIC ACID], the pEC50 in data set [4] was less than 4.00; in [6], less than 4.00; in [7] it was less than 4.00; in data set [9] it was less than 4.00; in data set [10], less than 4.00; in data set [13] it was 5.70. Further, the pEC50 in data set [14] was less than 4.00. The CC50 in data set [5] was more than 100 µM; in [8], 20 µM. For the same compound, the selectivity ratio in data set [15] amounted to 33.3.
Turning to `NC(=O)c1ncn([C@@H]2O[C@H](CO)[C@@H](O)[C@H]2O)n1` [RIBAVIRIN], the CC50 in data set [3], in data set [5] and in data set [8] was more than 100 µM each time. In addition, the pEC50 in [4] is 5.10; in data set [6], less than 4.00; in data set [7], less than 4.00; in data set [9], less than 4.00; in data set [10] it was less than 4.00; in [12], less than 4.00. The pEC50 in data set [13] and in data set [14] was less than 4.00 throughout. Moreover, in data set [15], the selectivity ratio is more than 14.3.
